# Results as given in ChEMBL document CHEMBL1145189, “Synthesis and evaluation of S-acyl-2-thioethyl esters of modified nucleoside 5'-monophosphates as inhibitors of hepatitis C virus RNA replication” (J Med Chem, 2005).
# Where “and” joins values, the source holds several entries; their conditions need not be identical. Identical values can stand only once.
# Experiments:
# [1] = Cytotoxic concentration of compound in human HBI10A cells infected with hepatitis C virus in MTS assay; format: functional
# Summary of the method: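 MTS cytotoxicity run on samples parallel to the replicon assay, at the same time (24 h compound exposure). Cells plated at 2.0 × 10⁴/well and compound added next day at 2× in medium. Incubation at 37 °C, 5% CO₂. MTS reagent added for 1 h, then absorbance read at 490 nm.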
# [2] = Effective concentration against hepatitis C virus RNA replication in a subgenomic bicistronic replicon in HBI10A cells; format: functional, cell-based; details: Homo sapiens
# Summary of the method: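 Stable Huh-7-derived HBI10A hepatoma line carrying a subgenomic bicistronic HCV replicon. Compound incubated with cells for 24 h. Relative replicon RNA then quantified by in situ ribonuclease protection assay.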
# [3] = test system: CHO; experiment: Effect of compound (550 uM) on growth of CHO cells measured as population doublings from the beginning of the experiment as percent of controls after 20 hr of treatment (harvested at 42h of treatment); format: functional, Cricetulus griseus
# Summary of the method: (§1)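 Exponentially growing CHO (clone WBL) monolayers treated for 20 h without S-9. DMSO stock diluted 100-fold into medium, giving 1% v/v DMSO as vehicle control. Cultures harvested at 20, 30 or 42 h after dosing. Growth expressed as population doublings from start of experiment as a percentage of controls.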
# [4] = test system: CHO; experiment: Percent of CHO cells with chromosomal aberrations were determined at 650 uM compound after 20 hr of treatment (harvested at 20h of treatment); Not scored because of toxicity; format: functional, cell-based; details: Cricetulus griseus
# Summary of the method: (§2)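 CHO (clone WBL) monolayers treated for 20 h without S-9, with DMSO stock diluted 100-fold into medium. Harvest at 20, 30 or 42 h after dosing; colcemid added 1–2 h before harvest for metaphase arrest. Cells fixed, and 200 cells scored per point for % aberrant cells. Points not scored where toxicity prevented it. Comparison against concurrent controls.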
# [5] = test system: CHO; experiment: Percent of CHO cells with chromosomal aberrations were determined at 550 uM compound after 20 hr of treatment (harvested at 20h of treatment); format: functional, Cricetulus griseus; summary of the method: as §2
# [6] = test system: CHO; experiment: Effect of compound (700 uM) on growth of CHO cells measured as population doublings from the beginning of the experiment as percent of controls after 20 hr of treatment (harvested at 42h of treatment); format: functional, Cricetulus griseus; summary of the method: as §1
# [7] = test system: Huh-7; experiment: Average intracellular Metabolism was measured in human Huh-7 cells after 3 h of incubation; format: functional
# Summary of the method: (§3)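 Radiolabeled 5-[³H] compound at 2 µM incubated with Huh-7 (passage 27) or HBI10A (passage 15) cells for 3 or 23 h. Cells extracted and analysed by ion pair reverse-phase HPLC. Triphosphate reported as pmol/million cells, with major metabolic byproducts noted. Averages of at least three separate experiments.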
# [8] = test system: CHO; experiment: Effect of compound (650 uM) on growth of CHO cells measured as population doublings from the beginning of the experiment as percent of controls after 20 hr of treatment (harvested at 30h of treatment); format: functional, Cricetulus griseus; summary of the method: as §1
# [9] = Average intracellular Metabolism was measured in human HBI10A cells after 23 hr of incubation; format: functional; summary of the method: as §3
# [10] = test system: CHO; experiment: Effect of compound (550 uM) on growth of CHO cells measured as population doublings from the beginning of the experiment as percent of controls after 20 hr of treatment (harvested at 20h of treatment); format: functional, Cricetulus griseus; summary of the method: as §1
# [11] = test system: CHO; experiment: Percent of CHO cells with chromosomal aberrations were determined at 800 uM compound after 20 hr of treatment (harvested at 42h of treatment); Not scored because of toxicity; format: functional, cell-based; details: Cricetulus griseus; summary of the method: as §2
# [12] = test system: CHO; experiment: Effect of compound (800 uM) on growth of CHO cells measured as population doublings from the beginning of the experiment as percent of controls after 20 hr of treatment (harvested at 30h of treatment); format: functional, Cricetulus griseus; summary of the method: as §1
# [13] = test system: CHO; experiment: Percent of CHO cells with chromosomal aberrations were determined at 600 uM compound after 20 hr of treatment (harvested at 42h of treatment); format: functional, Cricetulus griseus; summary of the method: as §2
# [14] = test system: CHO; experiment: Percent of CHO cells with chromosomal aberrations were determined at 700 uM compound after 20 h of treatment (harvested at 30h of treatment); Not scored because of toxicity; format: functional, cell-based; details: Cricetulus griseus; summary of the method: as §2
# [15] = test system: CHO; experiment: Effect of compound (550 uM) on growth of CHO cells measured as population doublings from the beginning of the experiment as percent of controls after 20 hr of treatment (harvested at 30h of treatment); format: functional, Cricetulus griseus; summary of the method: as §1
# [16] = Average intracellular Metabolism was measured in human HBI10A cells after 3 h of incubation; format: functional; summary of the method: as §3
# [17] = test system: CHO; experiment: Effect of compound (800 uM) on growth of CHO cells measured as population doublings from the beginning of the experiment as percent of controls after 20 hr of treatment (harvested at 42h of treatment); format: functional, Cricetulus griseus; summary of the method: as §1
# [18] = test system: CHO; experiment: Percent of CHO cells with chromosomal aberrations were determined at 700 uM compound after 20 hr of treatment (harvested at 42h of treatment); format: functional, Cricetulus griseus; summary of the method: as §2
# [19] = test system: CHO; experiment: Percent of CHO cells with chromosomal aberrations were determined at 600 uM compound after 20 hr of treatment (harvested at 30h of treatment); format: functional, Cricetulus griseus; summary of the method: as §2
# [20] = test system: CHO; experiment: Effect of compound (800 uM) on growth of CHO cells measured as population doublings from the beginning of the experiment as percent of controls after 20 hr of treatment (harvested at 20h of treatment); format: functional, Cricetulus griseus; summary of the method: as §1
# [21] = test system: CHO; experiment: Percent of CHO cells with chromosomal aberrations were determined at 800 uM compound after 20 hr of treatment (harvested at 30h of treatment); Not scored because of toxicity; format: functional, cell-based; details: Cricetulus griseus; summary of the method: as §2
# [22] = test system: CHO; experiment: Percent of CHO cells with chromosomal aberrations were determined at 650 uM compound after 20 hr of treatment (harvested at 30h of treatment); format: functional, Cricetulus griseus; summary of the method: as §2
# [23] = test system: CHO; experiment: Effect of compound (600 uM) on growth of CHO cells measured as population doublings from the beginning of the experiment as percent of controls after 20 hr of treatment (harvested at 20h of treatment); format: functional, Cricetulus griseus; summary of the method: as §1
# [24] = test system: CHO; experiment: Effect of compound (650 uM) on growth of CHO cells measured as population doublings from the beginning of the experiment as percent of controls after 20 hr of treatment (harvested at 20h of treatment); format: functional, Cricetulus griseus; summary of the method: as §1
# [25] = test system: CHO; experiment: Effect of compound (600 uM) on growth of CHO cells measured as population doublings from the beginning of the experiment as percent of controls after 20 hr of treatment (harvested at 42h of treatment); format: functional, Cricetulus griseus; summary of the method: as §1
# [26] = test system: CHO; experiment: Percent of CHO cells with chromosomal aberrations were determined at 800 uM compound after 20 hr of treatment (harvested at 20h of treatment); Not scored because of toxicity; format: functional, cell-based; details: Cricetulus griseus; summary of the method: as §2
# [27] = test system: CHO; experiment: Effect of compound (700 uM) on growth of CHO cells measured as population doublings from the beginning of the experiment as percent of controls after 20 hr of treatment (harvested at 20h of treatment); format: functional, Cricetulus griseus; summary of the method: as §1
# [28] = test system: CHO; experiment: Percent of CHO cells with chromosomal aberrations were determined at 600 uM compound after 20 hr of treatment (harvested at 20h of treatment); format: functional, Cricetulus griseus; summary of the method: as §2
# [29] = test system: Huh-7; experiment: Average intracellular Metabolism was measured in human Huh-7 cells after 23 hr of incubation; format: functional; summary of the method: as §3
# [30] = test system: CHO; experiment: Effect of compound (650 uM) on growth of CHO cells measured as population doublings from the beginning of the experiment as percent of controls after 20 hr of treatment (harvested at 42h of treatment); format: functional, Cricetulus griseus; summary of the method: as §1
# [31] = test system: CHO; experiment: Effect of compound (700 uM) on growth of CHO cells measured as population doublings from the beginning of the experiment as percent of controls after 20 h of treatment (harvested at 30h of treatment); format: functional, Cricetulus griseus; summary of the method: as §1
# [32] = test system: CHO; experiment: Effect of compound (600 uM) on growth of CHO cells measured as population doublings from the beginning of the experiment as percent of controls after 20 hr of treatment (harvested at 30h of treatment); format: functional, Cricetulus griseus; summary of the method: as §1
# [33] = test system: CHO; experiment: Percent of CHO cells with chromosomal aberrations were determined at 550 uM compound after 20 hr of treatment (harvested at 30h of treatment); format: functional, Cricetulus griseus; summary of the method: as §2
# [34] = test system: CHO; experiment: Percent of CHO cells with chromosomal aberrations were determined at 700 uM compound after 20 hr of treatment (harvested at 20h of treatment); Not scored because of toxicity; format: functional, cell-based; details: Cricetulus griseus; summary of the method: as §2
# [35] = Inhibitory concentration against hepatitis C virus NS5B-mediated RNA synthesis in HBI10A cells; format: functional, cell-based; details: Homo sapiens
structure (smiles),measurement,setting,value
CC(C)(C)C(=O)SCCOP(=O)(OCCSC(=O)C(C)(C)C)OC[C@@H]1C[C@@H](O)[C@H](n2cnc3c(O)nc(N)nc32)O1,CC50,[1],> 50 µM
same,EC50,[2],23 µM
CC(C)(C)C(=O)SCCOP(=O)(OCCSC(=O)C(C)(C)C)OC[C@@H]1C[C@@H](O)[C@H](n2ccc(N)nc2=O)O1,CC50,[1],> 100 µM
same,EC50,[2],1.4 µM
CO[C@@H]1[C@H](O)[C@@H](COP(=O)(OCCSC(=O)C(C)(C)C)OCCSC(=O)C(C)(C)C)O[C@H]1n1cnc2c(O)nc(N)nc21,CC50,[1],> 50 µM
same,EC50,[2],> 50 µM
CO[C@@H]1[C@H](O)[C@@H](COP(=O)(OCCSC(=O)C(C)(C)C)OCCSC(=O)C(C)(C)C)O[C@H]1n1ccc(N)nc1=O,Growth,[3],95%
same,Aberrant cells,[4],Not scored
same,Aberrant cells,[5],0%
same,Growth,[6],47%
same,Activity,[7],7.02 pmol/million cells
same,Growth,[8],46%
same,Activity,[9],5.8 pmol/million cells
same,Growth,[10],59%
same,Aberrant cells,[11],Not scored
same,CC50,[1],> 100 µM
same,Growth,[12],0%
same,Aberrant cells,[13],1.5%
same,Aberrant cells,[14],Not scored
same,Growth,[15],82%
same,Activity,[16],15.9 pmol/million cells
same,Growth,[17],0%
same,Aberrant cells,[18],3.5%
same,Aberrant cells,[19],1.5%
same,Growth,[20],6%
same,Aberrant cells,[21],Not scored
same,Aberrant cells,[22],4.5% and 3%
same,Growth,[23],51%
same,Growth,[24],27%
same,Growth,[25],88%
same,Aberrant cells,[26],Not scored
same,Growth,[27],21%
same,Aberrant cells,[28],2%
same,Activity,[29],1.88 pmol/million cells
same,Growth,[30],90%
same,Growth,[31],6%
same,Growth,[32],57%
same,EC50,[2],3 µM
same,Aberrant cells,[33],3.5%
same,Aberrant cells,[34],Not scored
CO[C@@H]1[C@H](O)[C@@H](COP(=O)(OCCSC(=O)C(C)(C)C)OCCSC(=O)C(C)(C)C)O[C@H]1n1ccc2c(O)nc(N)nc21,CC50,[1],> 100 µM
same,EC50,[2],> 50 µM
Nc1nc2c(ncn2[C@@H]2O[C@H](CO)C[C@H]2O)c(=O)[nH]1,IC50,[35],0.6 µM
same,EC50,[2],> 50 µM
CC(C)(C)C(=O)SCCOP(=O)(OCCSC(=O)C(C)(C)C)OC[C@@H]1C[C@@H](O)[C@H](n2ccc3c(O)nc(N)nc32)O1,CC50,[1],> 50 µM
same,EC50,[2],7.2 µM
